# Bioassay records deposited in PubChem BioAssay by several laboratories.
# This is a sample that favours compounds with a hit; in the whole collection about 1.5% have one here.
# 697 NFkB inh: lowers PMA/ionomycin-induced NF-kB signal in 697 B cells | 697 B-cell NF-kB luciferase reporter, 16 h | inhibition, % at 4 µM | hit rate 0.33% among 330,000; in the data active means inhibition above about 35%
# Jurkat NFkB inh: lowers PMA/ionomycin-induced NF-kB signal in Jurkat cells; inhibition, % at 4 µM; PMA/ionomycin-induced NF-kB luciferase reporter, luminescence; AID 435003; hit rate 0.53% among 330,000; in the data active means inhibition above about 50%
# NR2E3 ag-1: activates human photoreceptor nuclear receptor NR2E3. Q9Y5X4. GST-NR2E3/biotin-RetCOR TR-FRET, 1536-well. inhibition of corepressor binding, % at 4.78 µM. hit rate 0.12% among 320,000;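 active means percent inhibition above the cutoff of mean plus 3 SD of all tested compounds, set per screening campaign, cut at about 20% in these data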;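 further: 0% = DMSO wells and 100% = biotin wells as full block of FRET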
# Target sequence (Q9Y5X4 whole entry, looked up): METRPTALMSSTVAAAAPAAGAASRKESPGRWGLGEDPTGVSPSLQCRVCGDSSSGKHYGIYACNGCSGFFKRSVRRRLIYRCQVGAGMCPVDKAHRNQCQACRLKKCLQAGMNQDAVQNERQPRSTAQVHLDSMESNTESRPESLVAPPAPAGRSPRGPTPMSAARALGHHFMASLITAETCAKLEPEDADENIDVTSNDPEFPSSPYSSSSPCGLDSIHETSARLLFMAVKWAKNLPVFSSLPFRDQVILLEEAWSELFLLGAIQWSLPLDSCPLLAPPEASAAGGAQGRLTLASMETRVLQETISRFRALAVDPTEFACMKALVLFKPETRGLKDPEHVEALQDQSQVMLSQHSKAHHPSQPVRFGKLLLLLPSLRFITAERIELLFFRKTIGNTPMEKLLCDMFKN
#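 Test system – NR2E3–RetCOR corepressor complex · Quantity – NR2E3 fusion 1.35 nM · Buffer or medium – Tris pH 7.5 · Incubation – Compound–protein incubation for 5 h at 4 °C · Technique – TR-FRET, Eu(K)-anti-GST donor, streptavidin-D2 acceptor, ex 340, em 617/671 nm · Evaluation – percent inhibition of 671/617 nm emission ratio versus biotin and DMSO controls · Plate – 1536-well format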
# GalR3 antag: blocks the human galanin receptor 3; HEK293 GalR3-CNG cAMP membrane potential fluorescence; galR3 body fused to GalR1 C-terminus; hit rate 0.44% among 360,000; inhibition, % at 3 µM; O60755; AID 651719;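 active means inhibition above the screen-wide average plus 3 SD, cut at about 13% in these data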;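 further: forskolin and galanin both at EC90 stimulate the cells; cAMP rise reported by CNG channel membrane potential dye signal; 0% = forskolin plus galanin with DMSO and 100% = forskolin alone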
# JMJD2C inh: human JMJD2C demethylase inhibition; Q9H3R0; GST-JMJD2C(1-420) H3K9me3 demethylation, DELFIA europium; inhibition, % at 2.35 µM; hit rate 0.069% among 330,000; AID 2099;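 active means more than half of a compound's replicate wells show inhibition beyond 50%, single wells judged on their own value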;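 further: signal counts dimethyl H3K9 product captured on neutravidin plate; 0% = median of DMSO wells and 100% = 0.3 times that DMSO median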
# NR2E3 ag-2: agonists of human NR2E3 nuclear receptor; hit rate 0.35% among 360,000; inhibition of corepressor binding, % at 3.98 µM; AID 602229; Q9Y5X4; CHO-S Gal4-NCOR/VP16-NR2E3 two-hybrid, luciferase;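 active means inhibition above the mean of all tested compounds plus 3 SD, cut at about 70% in these data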;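 further: 0% = DMSO with NR2E3 transfected cells and 100% = cells lacking NR2E3 construct; higher means lower luciferase signal from less NR2E3 corepressor binding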
# Jurkat NFkB conf: lowers PMA/ionomycin-induced NF-kB signal in Jurkat cells; Jurkat NF-kB luciferase, 16 h; AID 435020; shares compounds with Jurkat NFkB inh; inhibition, % at 4 µM; hit rate 27% among 2,700;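 active means inhibition reaching about 45% at 4 µM in either replicate, limit read from the data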;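 further: plate controls were PMA/ionomycin stimulated DMSO wells for no effect and unstimulated DMSO wells for full effect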
# * = called active by the depositor; . = not tested or not shown.
SMILES,697 NFkB inh,Jurkat NFkB inh,NR2E3 ag-1,GalR3 antag,JMJD2C inh,NR2E3 ag-2,Jurkat NFkB conf
CC(C)(C)NC(=O)NC(=O)COc1ccc(Br)cc1Br,-201,-210,3,-2,6,-175,-101
CCOC(=O)N1CCN(C(=O)Cc2cccc3ccccc23)CC1,-6,-11,4,-5,-5,-7,.
Cc1ccc(NC(=O)c2cc3ccccc3oc2=O)cc1S(=O)(=O)N(C)C,-48,56*,3,.,-39,52,91*
COC(=O)c1c(-c2cccnc2)csc1NC(=O)c1cc(C)on1,-210,-174,-2,-6,7,-133,-90
CCN1CCN(c2cc(C)c3cc(NC(=O)c4ccc(OC)c(OC)c4)ccc3n2)CC1,-63,57*,6,0,5,18,29
COc1ccccc1C(=O)Nc1ccc2c(c1)nc(CCNC(=O)c1ccccc1)n2C,-28,54*,0,11,-2,-80,29
CCn1c(SCC(=O)Nc2ccccc2C)nc2nc3c(cc2c1=O)COC(C)(C)C3,16,18,2,-5,1,4,.
CCCCn1cnc2c(sc3nc4c(cc32)CSC(C)(C)C4)c1=O,-130,-150,0,5,3,-70,-78
CC(O)CNc1ncnc2nc[nH]c12 (stereo not drawn),12,5,1,-5,12,-18,.
COc1cc(OC)cc(-c2nc3cc(C)ccc3o2)c1,-175,-151,-1,0,-2,-137,-72
Clc1cccc(CON/C=N/c2ncnc3sccc23)c1,-14,17,4,2,-11,15,.
CCOC(=O)c1cc(C#N)c(Oc2ccccc2OC)nc1-c1ccccc1,4,14,4,-3,-2,-24,.
O=C(OCc1ccccc1F)c1cc([N+](=O)[O-])ccc1N1CCOCC1,-20,-20,-1,-3,19,-5,.
O=C(N[C@@H](Cc1ccccc1)C(=O)CCl)OCc1ccccc1,-37,83*,1,-4,2,0,48*
N#CCOC(=O)C1CCN(S(=O)(=O)c2ccc3c(c2)OCCO3)CC1,11,-1,2,-5,17,-15,.
Cc1nnc(SCC(=O)Nc2nsc(-c3ccc(C(C)(C)C)cc3)n2)s1,-136,-153,0,0,1,-119,-82
CCn1c2ccccc2c2cc(Nc3cc(C)nc4ncnn34)ccc21,-197,65*,1,6,-2,27,49*
CCCCn1c(N)c(N(CCOC)C(=O)c2cc(Cl)nc3ccccc23)c(=O)[nH]c1=O,10,-4,-1,-2,2,-7,.
COc1cc(C(=O)NC(=S)Nc2cccc(-c3cc4ccccc4oc3=O)c2)cc(OC)c1OC,-13,11,0,-2,-5,-5,.
CC(C)N=c1cc2n(-c3ccc(Cl)cc3)c3ccccc3nc-2cc1Nc1ccc(Cl)cc1,-24,73*,3,0,-34,-4,10
COc1ccc(-c2cc3ccc(OCC(C)=O)cc3oc2=O)cc1,-170,-154,5,0,11,-120,-105
CCOC(=O)c1oc2ccc(S(=O)(=O)n3nc(-c4ccc(OC)cc4)cc3N)cc2c1C,-50,58*,6,5,-14,-16,28
O=S(=O)(c1ccccc1)N1CCN(S(=O)(=O)N2CCCCC2)CC1,-9,-3,7,-2,-4,-21,.
O=C(C1=C(O)C(=O)N(CCN2CCOCC2)C1c1cccc([N+](=O)[O-])c1)c1cc2ccccc2o1 (stereo not drawn),.,.,.,-5,.,1,.
O=C(NC12CC3CC(CC(C3)C1)C2)c1ccc(-c2ccccc2Cl)o1,-217,-158,0,1,-4,-32,-60
SMILES,697 NFkB inh,Jurkat NFkB inh,NR2E3 ag-1,GalR3 antag,JMJD2C inh,NR2E3 ag-2,Jurkat NFkB conf
Cc1ccc(O)c(NC(=O)c2cc(-c3ccc(F)cc3)on2)c1,-66,71*,3,-6,5,-15,-11
CCN(CC)c1ccc(NC(=O)CC2Oc3ccccc3NC2=O)c(C)c1 (stereo not drawn),-2,15,-8,-5,10,-16,.
O=C(c1ccco1)N1CCN(C(=O)N2c3ccccc3Sc3ccccc32)CC1,-74,59*,8,-2,5,17,55*
COc1ccc(C2=Nn3c([n+](C)c4ccccc43)SC2)cc1,25,54*,-5,-3,6,9,63*
CCC(c1nnnn1-c1c(C)cccc1C)N1CCN(c2cccc(C(F)(F)F)n2)CC1 (stereo not drawn),.,.,.,-8,.,0,.
CCN(CC)C(=O)C1=C(C)N(CCCOC)C(=O)C(CC(=O)NCCCCc2ccccc2)C1 (stereo not drawn),.,.,.,-1,.,-8,.
N=C1C(c2ccccc2)=C(O)CN1c1ccc2c(c1)OCO2,10,16,0,-1,2,-33,.
O=C(Nc1nc2ccc(Br)cc2s1)c1ccco1,-249,-90,1,-11,-2,-98,.
O=C(NC1CCCCCC1)c1ccc[nH]c1=S,-16,7,0,-3,-21,-22,.
COc1ccccc1Nc1c2c(nc3ccccc13)CCC2,-52,52*,2,-14,-18,5,25
CCOC(=O)c1sc2ncnc(N3CCN(CC)CC3)c2c1C,-10,-8,2,-2,3,-9,.
CCc1ccc(-c2cc(C)no2)cc1S(=O)(=O)N1CCN(c2ccccc2)CC1,-65,53*,-7,-6,4,-35,7
CCOC(=O)c1c(C)[nH]c(C(=O)N/N=C/c2ccc(Br)cc2)c1C,-72,79*,-2,-4,7,37,46
CSCc1nnc(NC(=O)c2ccc(S(=O)(=O)N(CC(C)C)CC(C)C)cc2)o1,.,.,.,.,18,.,.
COc1ccccc1CNC(=O)c1cccc(-c2ccc(C)c3ccccc23)n1,-13,61*,0,-7,15,.,22
Cc1ccc(CN=C(N)Nc2nc(C)cc(C)n2)cc1,-39,73*,0,10,-6,3,17
Cc1nc2ccccc2n1-c1nc(-c2ccco2)cc(C(F)(F)F)n1,-43,83*,1,-6,5,2,30
O=C1NC(=Nc2ccccc2Cl)S/C1=C\c1ccc(C(=O)O)cc1,1,-2,0,-8,6,-17,.
